Published values pooled from the literature.
Compare with care: the assays were run in different laboratories.
Target: cAMP-dependent protein kinase catalytic subunit beta (PRKACB, Homo sapiens, UniProt P22694)

Compound | observed | method | tested at | remaining binding [%]
CN(C)CC#Cc1ccc(OCCCc2sc(N3CCc4cccc(C(=O)Nc5nc6ccccc6s5)c4C3)nc2C(=O)O)c(F)c1 | cell-free assay | competition with immobilised ligand | 1 µM | 100
O=C(c1ccc(Nc2ncc(Cl)c(-c3ccc(Cl)s3)n2)cc1)N1CCC(N2CCCC2)CC1 | binding | competition with immobilised ligand | 1 µM | 100
C[C@H]1CCN(c2nccc(-c3cnn4ncccc34)n2)C1 | binding | competition with immobilised ligand | 1 µM | 99
O=C(Nc1c[nH]nc1C(=O)NC1CCNCC1)c1cc(F)cc(F)c1 | binding | competition with immobilised ligand | 1 µM | 100
COc1ncc2cc3ccccc3nc2c1C#N | cell-free assay | competition with immobilised ligand | 5 µM | 97
CN(CCCC(F)(F)F)c1nccc(-c2cnn3ncccc23)n1 | binding | competition with immobilised ligand | 1 µM | 100
NS(=O)(=O)c1cc(NC(=O)Cc2ccccc2)ccc1Oc1cccc(Cl)c1 | cell-free assay | competition with immobilised ligand | 1 µM | 100
FC(F)(F)Oc1cccc(-c2cnc3ccc(-c4ccncc4)nn23)c1 | cell-free assay | competition with immobilised ligand | 5 µM | 98
C=CC(=O)N1CCC(C(=O)NCC(=O)N2CCN(c3nc(-c4cnc(N)nc4C(F)F)nc(N4CCOCC4)n3)CC2)CC1 | binding | competition with immobilised ligand | 1 µM | 90
Cc1nc(Cc2cccc(C(F)(F)F)c2)sc1-c1ccc(C(N)=O)nc1 | cell-free assay | competition with immobilised ligand | 1 µM | 92
COc1ccnn2ncc(-c3ccnc(N(C)C)n3)c12 | binding | competition with immobilised ligand | 1 µM | 95
CS(=O)(=O)N1CCCC(NC(=O)[C@H](CCC2CCCCC2)NC(=O)c2ccc(CNc3ncnc4c3nnn4-c3ccccc3)cc2)C1 (some centres unmarked) | cell-free assay | competition with immobilised ligand | 0.1 µM | 92
O=C(c1ccc(Nc2nccc(-c3cc4ccccc4s3)n2)cc1)N1CCC(N2CCCC2)CC1 | binding | competition with immobilised ligand | 1 µM | 100
Cc1cnn2ncc(-c3ccnc(N(C)C)n3)c2c1 | binding | competition with immobilised ligand | 1 µM | 96
CNC(=O)[C@@H]1CC[C@@H](n2c(-c3ccc4cnccc4c3)nc3ccc(C(=O)NCc4cccc(C(N)=O)c4)cc32)C1 | binding | competition with immobilised ligand | 1 µM | 100
C[C@@H]1CN(c2cc(-c3n[nH]c4ccc(OC5(C)CC5)cc34)ncn2)C[C@H](C)O1 | cell-free assay | competition with immobilised ligand | 0.1 µM | 91
CN(c1nccc(-c2cnn3ncccc23)n1)C1CC1 | binding |  | 1 µM | 99
O=C(NCCCN1CCOCC1)c1ccc(Nc2ncc(Cl)c(-c3ccc(Cl)s3)n2)cc1 | binding | competition with immobilised ligand | 1 µM | 100
O=C(NCCCC1CCCCC1)c1ccc(CNC(=O)c2cnn(-c3ccccc3)c2C(F)(F)F)cc1 | cell-free assay | competition with immobilised ligand | 0.1 µM | 100
c1cnn2ncc(-c3ccnc(N4CCC45COC5)n3)c2c1 | binding | competition with immobilised ligand | 1 µM | 92
